# From ChEMBL document CHEMBL1158336, “Synthesis, antitubercular activity and docking study of novel cyclic azole substituted diphenyl ether derivatives” (2009)
# Test system: Mycobacterium tuberculosis
# Test: Antimycobacterial activity against Mycobacterium tuberculosis H37Rv after 6 weeks
# Type: functional
# Method in brief: (§1)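 Lowenstein–Jensen slope method. Compounds dissolved in DMSO, diluted in DMSO, and an aliquot mixed into L.J. medium at 0.8 mL per 7.2 mL. Slopes set and sterilised at 75–80 °C for 3 days. M. tuberculosis H37Rv suspended with glass beads in sterile water and inoculated by 3 mm nichrome loop. DMSO-only and compound-free media served as controls.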
row,SMILES,MIC [µg/mL]
1,NNC(=O)c1ccncc1 [ISONIAZID],0.01
2,CO[C@H]1/C=C/O[C@@]2(C)Oc3c(C)c(O)c4c(O)c(c(/C=N/N5CCN(C)CC5)c(O)c4c3C2=O)NC(=O)/C(C)=C\C=C\[C@H](C)[C@H](O)[C@@H](C)[C@@H](O)[C@@H](C)[C@H](OC(C)=O)[C@@H]1C [RIFAMPIN],0.06
3,Oc1cc(Cl)ccc1Oc1ccc(Cl)cc1Cl [TRICLOSAN],5

# Test system: Mycobacterium tuberculosis
# Test: Antimycobacterial activity against Mycobacterium tuberculosis H37Rv at 1 ug/ml after 6 weeks
# Type: functional
# Method in brief: as §1
row,SMILES,Activity [%]
1,S=c1[nH]nc(-c2ccc(Oc3ccccc3)cc2)o1,100
2,c1ccc(Oc2cccc(-c3nc(-c4ccccc4)co3)c2)cc1,100
3,COc1ccc(-c2coc(-c3cccc(Oc4ccccc4)c3)n2)cc1,100
4,S=c1[nH]nc(-c2cccc(Oc3ccccc3)c2)n1-c1ccccc1,100
5,Clc1ccc(-c2coc(-c3cccc(Oc4ccccc4)c3)n2)cc1,100
6,O=C(c1ccccc1)N1N=C(c2ccccn2)CC1c1ccc(Oc2ccccc2)cc1 (centres undefined),100
7,S=c1[nH]nc(-c2ccccc2Oc2ccccc2)o1,100
8,S=c1[nH]nc(-c2cccc(Oc3ccccc3)c2)o1,100
9,S=c1[nH]nc(-c2ccc(Oc3ccccc3)cc2)n1-c1ccccc1,100
10,S=c1[nH]nc(-c2ccccc2Oc2ccccc2)n1-c1ccccc1,100
11,Oc1cc(Cl)ccc1Oc1ccc(Cl)cc1Cl [TRICLOSAN],100
